Experimental data from ChEMBL document CHEMBL4627348, “Synthesis of (1,3,4-thiadiazol-2-yl)-acrylamide derivatives as potential antitumor agents against acute leukemia cells” (Bioorg Med Chem Lett, 2020).
The source made the active and inactive calls. The rule behind the calls is not given here.

Test system: RS4-11
Experiment: Antiproliferative activity against human RS4:11 cells assessed as growth inhibition at 20 uM after 48 hrs by CCK-8 assay relative to control
Assay type: functional
Conditions: RS4-11, 48 h, read-out: GI
Procedure, shortened: (§1)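 Single-dose screen at 20 μM in RS4;11 (human ALL), HL-60 (human promyelocytic leukemia) and HEK293T (normal-cell model). Cells exposed 48 h, viability read by CCK-8, growth inhibition ratio expressed relative to control.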

Point of comparison: `Cc1ccc(Cc2nnc(NC(=O)/C(C#N)=C/c3ccccc3OS(=O)(=O)c3ccc(Cl)cc3)s2)cc1`, inhibition of growth at 20 µM 72%. Against it:
- Cc1ccc(S(=O)(=O)Oc2ccccc2/C=C(\C#N)C(=O)Nc2nnc(Cc3cccc4ccccc34)s2)cc1 — higher, 73%
- N#C/C(=C\c1ccccc1OS(=O)(=O)c1ccccc1[N+](=O)[O-])C(=O)Nc1nnc(Cc2ccc(Cl)cc2)s1 — lower, 65%
- Cc1ccc(S(=O)(=O)Oc2ccccc2/C=C(\C#N)C(=O)Nc2nnc(Cc3ccc(Cl)cc3)s2)cc1 — lower, 69%
- N#C/C(=C\c1ccccc1OS(=O)(=O)c1ccc([N+](=O)[O-])cc1)C(=O)Nc1nnc(Cc2cccc3ccccc23)s1 — lower, 58%
- N#C/C(=C\c1ccccc1OS(=O)(=O)c1ccccc1[N+](=O)[O-])C(=O)Nc1nnc(Cc2ccccc2)s1 — lower, 71%
- Cc1ccc(S(=O)(=O)Oc2ccccc2/C=C(\C#N)C(=O)Nc2nnc(Cc3ccc(F)cc3)s2)cc1 — the same, 72%
- N#C/C(=C\c1ccccc1OS(=O)(=O)c1ccc([N+](=O)[O-])cc1)C(=O)Nc1nnc(-c2cccs2)s1 — lower, 40%
- N#C/C(=C\c1ccccc1OS(=O)(=O)c1ccc([N+](=O)[O-])cc1)C(=O)Nc1nnc(Cc2ccc(F)cc2)s1 — lower, 55%
- N#C/C(=C\c1ccccc1OS(=O)(=O)c1ccc(OC(F)(F)F)cc1)C(=O)Nc1nnc(-c2cccs2)s1 — lower, 39%
- N#C/C(=C\c1ccccc1OS(=O)(=O)c1ccc(F)cc1)C(=O)Nc1nnc(Cc2cccc3ccccc23)s1 — lower, 68%
- N#C/C(=C\c1ccccc1OS(=O)(=O)c1ccc(Cl)cc1)C(=O)Nc1nnc(-c2cccs2)s1 — lower, 22%
- COc1ccc(Cc2nnc(NC(=O)/C(C#N)=C/c3ccccc3OS(=O)(=O)c3ccc(F)cc3)s2)cc1 — higher, 80%
- Cc1ccc(S(=O)(=O)Oc2ccccc2/C=C(\C#N)C(=O)Nc2nnc(Cc3cccc(F)c3)s2)cc1 — lower, 56%
- Cc1ccc(Cc2nnc(NC(=O)/C(C#N)=C/c3ccccc3OS(=O)(=O)c3ccc(C)cc3)s2)cc1 — lower, 66%
- COc1ccc(Cc2nnc(NC(=O)/C(C#N)=C/c3ccccc3OS(=O)(=O)c3ccc(C)cc3)s2)cc1 — lower, 70%
- N#C/C(=C\c1ccccc1OS(=O)(=O)c1ccc(Cl)cc1)C(=O)Nc1nnc(Cc2ccc(F)cc2)s1 — lower, 68%
- Cc1ccc(S(=O)(=O)Oc2ccccc2/C=C(\C#N)C(=O)Nc2nnc(Cc3ccccc3)s2)cc1 — lower, 69%

Test system: HL-60
Experiment: Antiproliferative activity against human HL60 cells assessed as growth inhibition at 20 uM after 48 hrs by CCK-8 assay relative to control
Assay type: functional
Conditions: not given
Procedure, shortened: as §1

In the case of `Cc1ccc(S(=O)(=O)Oc2ccccc2/C=C(\C#N)C(=O)Nc2nnc(Cc3ccc(F)cc3)s2)cc1`, the “growth inhibition (GI)” value is reported as “inactive”.

Same assay, conditions: HL-60, 48 h, read-out: GI

Point of comparison: `N#C/C(=C\c1ccccc1OS(=O)(=O)c1ccc([N+](=O)[O-])cc1)C(=O)Nc1nnc(-c2cccs2)s1`, inhibition of growth at 20 µM 23%. Against it:
- Cc1ccc(S(=O)(=O)Oc2ccccc2/C=C(\C#N)C(=O)Nc2nnc(Cc3cccc4ccccc34)s2)cc1 — lower, 19%
- N#C/C(=C\c1ccccc1OS(=O)(=O)c1ccccc1[N+](=O)[O-])C(=O)Nc1nnc(Cc2ccc(Cl)cc2)s1 — lower, 19%
- Cc1ccc(S(=O)(=O)Oc2ccccc2/C=C(\C#N)C(=O)Nc2nnc(Cc3ccc(Cl)cc3)s2)cc1 — lower, 15%
- Cc1ccc(Cc2nnc(NC(=O)/C(C#N)=C/c3ccccc3OS(=O)(=O)c3ccc(Cl)cc3)s2)cc1 — higher, 38%
- N#C/C(=C\c1ccccc1OS(=O)(=O)c1ccc([N+](=O)[O-])cc1)C(=O)Nc1nnc(Cc2cccc3ccccc23)s1 — lower, 18%
- N#C/C(=C\c1ccccc1OS(=O)(=O)c1ccccc1[N+](=O)[O-])C(=O)Nc1nnc(Cc2ccccc2)s1 — lower, 12%
- N#C/C(=C\c1ccccc1OS(=O)(=O)c1ccc([N+](=O)[O-])cc1)C(=O)Nc1nnc(Cc2ccc(F)cc2)s1 — lower, 18%
- N#C/C(=C\c1ccccc1OS(=O)(=O)c1ccc(OC(F)(F)F)cc1)C(=O)Nc1nnc(-c2cccs2)s1 — higher, 48%
- N#C/C(=C\c1ccccc1OS(=O)(=O)c1ccc(F)cc1)C(=O)Nc1nnc(Cc2cccc3ccccc23)s1 — lower, 12%
- N#C/C(=C\c1ccccc1OS(=O)(=O)c1ccc(Cl)cc1)C(=O)Nc1nnc(-c2cccs2)s1 — lower, 17%
- COc1ccc(Cc2nnc(NC(=O)/C(C#N)=C/c3ccccc3OS(=O)(=O)c3ccc(F)cc3)s2)cc1 — higher, 25%
- Cc1ccc(S(=O)(=O)Oc2ccccc2/C=C(\C#N)C(=O)Nc2nnc(Cc3cccc(F)c3)s2)cc1 — lower, 11%
- Cc1ccc(Cc2nnc(NC(=O)/C(C#N)=C/c3ccccc3OS(=O)(=O)c3ccc(C)cc3)s2)cc1 — lower, 17%
- COc1ccc(Cc2nnc(NC(=O)/C(C#N)=C/c3ccccc3OS(=O)(=O)c3ccc(C)cc3)s2)cc1 — higher, 25%
- N#C/C(=C\c1ccccc1OS(=O)(=O)c1ccc(Cl)cc1)C(=O)Nc1nnc(Cc2ccc(F)cc2)s1 — lower, 20%
- Cc1ccc(S(=O)(=O)Oc2ccccc2/C=C(\C#N)C(=O)Nc2nnc(Cc3ccccc3)s2)cc1 — lower, 16%

Test system: not listed separately
Experiment: Cytotoxicity against HEK293T cells assessed as growth inhibition at 20 uM after 48 hrs by CCK8 assay relative to control
Assay type: cell-based, HEK-293T
Conditions: human, HEK293T cells; read-out: GI
Procedure, shortened: as §1

Point of comparison: `Cc1ccc(Cc2nnc(NC(=O)/C(C#N)=C/c3ccccc3OS(=O)(=O)c3ccc(C)cc3)s2)cc1`, inhibition at 48 h, 20 µM 22%. Against it:
- Cc1ccc(S(=O)(=O)Oc2ccccc2/C=C(\C#N)C(=O)Nc2nnc(Cc3cccc4ccccc34)s2)cc1 — higher, 23%
- N#C/C(=C\c1ccccc1OS(=O)(=O)c1ccccc1[N+](=O)[O-])C(=O)Nc1nnc(Cc2ccc(Cl)cc2)s1 — lower, 20%
- Cc1ccc(S(=O)(=O)Oc2ccccc2/C=C(\C#N)C(=O)Nc2nnc(Cc3ccc(Cl)cc3)s2)cc1 — lower, 20%
- Cc1ccc(Cc2nnc(NC(=O)/C(C#N)=C/c3ccccc3OS(=O)(=O)c3ccc(Cl)cc3)s2)cc1 — lower, 8%
- N#C/C(=C\c1ccccc1OS(=O)(=O)c1ccc([N+](=O)[O-])cc1)C(=O)Nc1nnc(Cc2cccc3ccccc23)s1 — higher, 25%
- N#C/C(=C\c1ccccc1OS(=O)(=O)c1ccccc1[N+](=O)[O-])C(=O)Nc1nnc(Cc2ccccc2)s1 — lower, 10%
- Cc1ccc(S(=O)(=O)Oc2ccccc2/C=C(\C#N)C(=O)Nc2nnc(Cc3ccc(F)cc3)s2)cc1 — lower, 16%
- N#C/C(=C\c1ccccc1OS(=O)(=O)c1ccc([N+](=O)[O-])cc1)C(=O)Nc1nnc(-c2cccs2)s1 — higher, 33%
- N#C/C(=C\c1ccccc1OS(=O)(=O)c1ccc([N+](=O)[O-])cc1)C(=O)Nc1nnc(Cc2ccc(F)cc2)s1 — lower, 8%
- N#C/C(=C\c1ccccc1OS(=O)(=O)c1ccc(OC(F)(F)F)cc1)C(=O)Nc1nnc(-c2cccs2)s1 — higher, 42%
- N#C/C(=C\c1ccccc1OS(=O)(=O)c1ccc(F)cc1)C(=O)Nc1nnc(Cc2cccc3ccccc23)s1 — lower, 15%
- N#C/C(=C\c1ccccc1OS(=O)(=O)c1ccc(Cl)cc1)C(=O)Nc1nnc(-c2cccs2)s1 — higher, 46%
- COc1ccc(Cc2nnc(NC(=O)/C(C#N)=C/c3ccccc3OS(=O)(=O)c3ccc(F)cc3)s2)cc1 — lower, 6%
- Cc1ccc(S(=O)(=O)Oc2ccccc2/C=C(\C#N)C(=O)Nc2nnc(Cc3cccc(F)c3)s2)cc1 — lower, 9%
- COc1ccc(Cc2nnc(NC(=O)/C(C#N)=C/c3ccccc3OS(=O)(=O)c3ccc(C)cc3)s2)cc1 — lower, 21%
- N#C/C(=C\c1ccccc1OS(=O)(=O)c1ccc(Cl)cc1)C(=O)Nc1nnc(Cc2ccc(F)cc2)s1 — lower, 6%
- Cc1ccc(S(=O)(=O)Oc2ccccc2/C=C(\C#N)C(=O)Nc2nnc(Cc3ccccc3)s2)cc1 — lower, 15%
